Measurements reported in ChEMBL document CHEMBL1137618, “Synthesis and structure-activity relationship studies of 3,6-diazabicyclo[3.2.0]heptanes as novel alpha4beta2 nicotinic acetylcholine receptor selective agonists” (J Med Chem, 2007).

Legend:
[1] = Displacement of [3H]cytisine from neuronal nicotinic acetylcholine receptor in rat brain membrane; assay type: cell membranes
[2] = target: T1, Neuronal acetylcholine receptor; alpha3/beta4 (Homo sapiens, UniProt P30926+P32297); test: Agonist activity at recombinant human alpha-3-beta-4 nAChR expressed in HEK293 cells assessed as induction of calcium influx by FLIPR assay; assay type: functional, cell-based
[3] = target: T2, Neuronal acetylcholine receptor; alpha4/beta2 (Homo sapiens, UniProt P17787+P43681); test: Agonist activity at recombinant human alpha-4-beta-2 nAChR expressed in HEK293 cells assessed as induction of calcium influx by FLIPR assay relative to nicotine; assay type: functional, cell-based
How it was run: (§1)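 HEK-293 lines stably expressing human α4β2 or α3β4 nAChR, grown 24-48 h at 37 °C on poly-D-lysine in DMEM/10% FBS. Loaded with 2-4 µM Fluo-4 AM for ~0.75-1 h at room temperature in the dark, in NMDG Ringer pH 7.4. Serial log dilutions added, then peak calcium fluorescence read on FLIPR after buffer-blank subtraction.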

[4] = target: T2, Neuronal acetylcholine receptor; alpha4/beta2; test: Agonist activity at recombinant human alpha-4-beta-2 nAChR expressed in HEK293 cells assessed as induction of calcium influx by FLIPR assay; assay type: functional, cell-based
[5] = target: T1, Neuronal acetylcholine receptor; alpha3/beta4; test: Agonist activity at recombinant human alpha3beta4 nAChR expressed in HEK293 cells assessed as induction of calcium influx by FLIPR assay relative to nicotine; assay type: functional, cell-based; how it was run: as §1

T1 sequence (P30926 whole entry): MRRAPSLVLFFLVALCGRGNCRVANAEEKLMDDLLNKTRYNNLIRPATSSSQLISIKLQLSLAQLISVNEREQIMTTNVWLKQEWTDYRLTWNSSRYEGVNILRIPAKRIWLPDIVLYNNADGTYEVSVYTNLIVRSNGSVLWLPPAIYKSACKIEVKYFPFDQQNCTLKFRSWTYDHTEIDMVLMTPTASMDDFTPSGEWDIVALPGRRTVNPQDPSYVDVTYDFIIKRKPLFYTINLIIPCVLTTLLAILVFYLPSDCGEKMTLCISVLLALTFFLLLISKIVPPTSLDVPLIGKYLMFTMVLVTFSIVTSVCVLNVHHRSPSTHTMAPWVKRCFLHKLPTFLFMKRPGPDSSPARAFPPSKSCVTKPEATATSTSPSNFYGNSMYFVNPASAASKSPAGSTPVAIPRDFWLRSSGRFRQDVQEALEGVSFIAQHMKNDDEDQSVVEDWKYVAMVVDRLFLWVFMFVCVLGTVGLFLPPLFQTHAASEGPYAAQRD
T1 sequence (P32297 whole entry): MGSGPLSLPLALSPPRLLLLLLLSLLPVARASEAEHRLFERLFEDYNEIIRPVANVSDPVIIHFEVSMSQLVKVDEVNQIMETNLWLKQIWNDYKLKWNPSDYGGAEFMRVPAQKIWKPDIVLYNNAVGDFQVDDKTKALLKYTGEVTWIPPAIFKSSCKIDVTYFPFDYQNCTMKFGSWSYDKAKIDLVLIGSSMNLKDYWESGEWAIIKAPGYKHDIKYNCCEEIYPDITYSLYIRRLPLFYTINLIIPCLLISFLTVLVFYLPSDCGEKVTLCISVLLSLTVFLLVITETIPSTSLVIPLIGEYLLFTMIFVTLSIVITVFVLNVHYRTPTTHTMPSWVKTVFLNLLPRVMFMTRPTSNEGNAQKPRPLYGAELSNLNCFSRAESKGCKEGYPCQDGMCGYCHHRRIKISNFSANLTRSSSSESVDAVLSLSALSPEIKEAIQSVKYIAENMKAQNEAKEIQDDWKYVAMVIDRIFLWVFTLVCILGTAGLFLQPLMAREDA
T2 sequence (P17787 whole entry): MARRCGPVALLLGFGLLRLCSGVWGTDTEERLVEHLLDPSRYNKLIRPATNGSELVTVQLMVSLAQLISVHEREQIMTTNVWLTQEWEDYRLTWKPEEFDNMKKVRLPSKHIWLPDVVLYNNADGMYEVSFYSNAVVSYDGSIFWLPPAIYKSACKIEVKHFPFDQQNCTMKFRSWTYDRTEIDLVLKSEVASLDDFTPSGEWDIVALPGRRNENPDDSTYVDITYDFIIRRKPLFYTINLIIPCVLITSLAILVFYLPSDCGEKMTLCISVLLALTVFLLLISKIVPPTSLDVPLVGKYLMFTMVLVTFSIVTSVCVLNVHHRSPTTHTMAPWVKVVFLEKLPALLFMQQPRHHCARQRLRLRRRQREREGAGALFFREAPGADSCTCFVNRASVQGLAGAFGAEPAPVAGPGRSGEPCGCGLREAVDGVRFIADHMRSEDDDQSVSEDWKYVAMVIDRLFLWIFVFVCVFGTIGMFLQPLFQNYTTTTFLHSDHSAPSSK
T2 sequence (P43681 whole entry): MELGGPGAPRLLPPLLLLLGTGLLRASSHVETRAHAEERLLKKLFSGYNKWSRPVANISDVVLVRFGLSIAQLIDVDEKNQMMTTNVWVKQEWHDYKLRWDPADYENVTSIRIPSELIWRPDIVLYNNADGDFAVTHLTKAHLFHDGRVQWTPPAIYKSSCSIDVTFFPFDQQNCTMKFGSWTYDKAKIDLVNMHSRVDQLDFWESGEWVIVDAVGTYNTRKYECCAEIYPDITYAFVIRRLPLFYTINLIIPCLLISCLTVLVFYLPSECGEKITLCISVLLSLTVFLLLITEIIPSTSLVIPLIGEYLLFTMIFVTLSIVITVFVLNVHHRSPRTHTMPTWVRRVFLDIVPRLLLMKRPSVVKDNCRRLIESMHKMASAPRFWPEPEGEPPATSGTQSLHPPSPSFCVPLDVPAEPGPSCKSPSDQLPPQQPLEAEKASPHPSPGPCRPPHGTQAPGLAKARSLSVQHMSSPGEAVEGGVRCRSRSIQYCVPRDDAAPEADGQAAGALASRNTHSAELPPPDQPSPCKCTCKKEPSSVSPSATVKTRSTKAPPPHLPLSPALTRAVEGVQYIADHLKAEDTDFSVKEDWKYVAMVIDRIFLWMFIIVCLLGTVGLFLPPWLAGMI

Row | SMILES | Ki [1] | Log Ki [1] | EC50 ([2]; read-out: EC50) | Activity [3] | EC50 ([4]; read-out: EC50) | Activity [5] | EC50 ([2]; read-out: Log EC50 (converted)) | EC50 ([4]; read-out: Log EC50 (converted))
1 | Clc1cc(N2C[C@@H]3CN[C@@H]3C2)cnc1Br | 0.2 nM | -9.62 | 600 nM | 108% | 400 nM | 92% |  | 
2 | Cc1cc(N2C[C@H]3CN[C@H]3C2)cnc1Cl | 0.04 nM | -10.4 | 200 nM | 228% | 700 nM | 119% | 178 nM | 72.4 nM
3 | Cc1cc(N2C[C@@H]3CNC[C@@H]32)cnc1C | 3.1 nM | -8.51 | 12300 nM | 83% | 1500 nM | 78% | 12000 nM | 
4 | c1cncc(N2C[C@H]3CN[C@H]3C2)c1 | 0.1 nM | -9.96 | 6000 nM | 181% | 300 nM | 119% | 603 nM | 
5 | Clc1ccc(C2CC3CCC2N3)cn1 (stereo unspecified) [EPIBATIDINE] |  |  |  | 133% |  | 103% |  | 
6 | N#Cc1cncc(N2C[C@H]3CNC[C@H]32)c1 | 3.2 nM | -8.5 |  | 65% | 5900 nM | 16% |  | 5130 nM
7 | Brc1cncc(N2C[C@@H]3CN[C@@H]3C2)c1 | 1.4 nM | -8.84 | 9100 nM | 53% | 6500 nM | 68% |  | 6170 nM
8 | COc1cc(N2C[C@@H]3CN[C@@H]3C2)cnc1Br | 1.9 nM | -8.71 | 4000 nM | 64% | 2200 nM | 72% |  | 
9 | Clc1cncc(N2C[C@@H]3CN[C@@H]3C2)c1 | 1.9 nM | -8.72 | 25300 nM | 66% | 11400 nM | 57% |  | 9330 nM
10 | Cc1cc(N2C[C@@H]3CN[C@@H]3C2)cnc1C | 2.2 nM | -8.65 | 3300 nM | 76% | 1200 nM | 85% |  | 
11 | Clc1ccc(N2C[C@@H]3CNC[C@@H]32)cn1 | 1.3 nM | -8.9 | 1200 nM | 107% | 300 nM | 94% |  | 
12 | Brc1cncc(N2C[C@@H]3CNC[C@@H]32)c1 | 1.5 nM | -8.83 | 6600 nM | 20% | 11400 nM | 23% | 3090 nM | 8710 nM
13 | Brc1cc(N2C[C@H]3CNC[C@H]32)cnc1Br | 0.5 nM | -9.35 | 1100 nM | 131% | 6900 nM | 94% |  | 676 nM
14 | Cc1ncc(N2C[C@@H]3CNC[C@@H]32)cc1C#N | 0.7 nM | -9.18 | 1600 nM | 116% | 500 nM | 95% |  | 
15 | Cc1cncc(N2C[C@@H]3CN[C@@H]3C2)c1 | 2.5 nM | -8.61 | 8000 nM | 76% | 39900 nM | 74% | 33100 nM | 30900 nM
16 | c1cncc(N2C[C@@H]3CN[C@@H]3C2)c1 | 1.2 nM | -8.92 | 6100 nM | 122% | 1600 nM | 90% |  | 
17 | Brc1cncc(N2C[C@H]3CN[C@H]3C2)c1 | 0.1 nM | -10.2 | 200 nM | 161% | 1100 nM | 115% | 240 nM | 
18 | N#Cc1cc(N2C[C@H]3CNC[C@H]32)c[n+]([O-])c1 | 18.6 nM | -7.74 |  | 69% | 7500 nM | < 10% |  | 4570 nM
19 | Cc1cc(N2C[C@H]3CNC[C@H]32)cnc1C | 8 nM | -8.1 | 4200 nM | 85% | 2100 nM | 86% |  | 
20 | CN1CCC[C@H]1c1cccnc1 [NICOTINE] |  |  |  | 101% |  | 89% |  | 
21 | COc1cncc(N2C[C@@H]3CNC[C@@H]32)c1 | 7.2 nM | -8.14 | 31200 nM | 43% | 24700 nM | 64% |  | 22900 nM
